ChEMBL document CHEMBL2413033, “Design and synthesis of novel series of 5-HT6 receptor ligands having indole, a central aromatic core and 1-amino-4 methyl piperazine as a positive ionizable group” (Bioorg Med Chem, 2013)

Columns and labels:
Assay type in all cases: functional, cell-based
[1] = molecular target: 5-hydroxytryptamine receptor 7 (Homo sapiens) (UniProt P34969); assay: Antagonist activity at human recombinant 5HT7 receptor expressed in HEK293 cells assessed as inhibition of 5HT-induced cAMP accumulation at 10 uM pretreated for 10 mins before 5HT addition measured after 1 hr relative to control
How it was run: (§1)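 Cells kept at 37 °C under 5% CO2/95% air were suspended in PBS with 2 mM IBMX. They were pretreated with compound (or not) for 10 min, then stimulated with 5-HT for 30 min. HTRF cAMP detection used d2-labelled cAMP and cryptate-labelled anti-cAMP antibody, 1 h at room temperature. Read-out was excitation 314 nm, emission 668 and 620 nm. Results are percent inhibition versus untreated controls.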

[2] = molecular target: 5-hydroxytryptamine receptor 4 (Homo sapiens) (UniProt Q13639); assay: Antagonist activity at human recombinant 5HT4 receptor expressed in HEK293 cells assessed as inhibition of 5HT-induced cAMP accumulation at 10 uM pretreated for 10 mins before 5HT addition measured after 1 hr relative to control; how it was run: as §1
[3] = molecular target: T1, 5-hydroxytryptamine receptor 6 (Homo sapiens, UniProt P50406); assay: Antagonist activity at human recombinant 5HT6 receptor expressed in HEK293 cells assessed as inhibition of 5HT-induced cAMP accumulation pretreated for 10 mins before 5HT addition measured after 1 hr; how it was run: as §1
[4] = molecular target: T1, 5-hydroxytryptamine receptor 6; assay: Antagonist activity at human recombinant 5HT6 receptor expressed in HEK293 cells assessed as inhibition of 5HT-induced cAMP accumulation at 10 uM pretreated for 10 mins before 5HT addition measured after 1 hr relative to control; how it was run: as §1

T1 sequence (P50406 whole entry): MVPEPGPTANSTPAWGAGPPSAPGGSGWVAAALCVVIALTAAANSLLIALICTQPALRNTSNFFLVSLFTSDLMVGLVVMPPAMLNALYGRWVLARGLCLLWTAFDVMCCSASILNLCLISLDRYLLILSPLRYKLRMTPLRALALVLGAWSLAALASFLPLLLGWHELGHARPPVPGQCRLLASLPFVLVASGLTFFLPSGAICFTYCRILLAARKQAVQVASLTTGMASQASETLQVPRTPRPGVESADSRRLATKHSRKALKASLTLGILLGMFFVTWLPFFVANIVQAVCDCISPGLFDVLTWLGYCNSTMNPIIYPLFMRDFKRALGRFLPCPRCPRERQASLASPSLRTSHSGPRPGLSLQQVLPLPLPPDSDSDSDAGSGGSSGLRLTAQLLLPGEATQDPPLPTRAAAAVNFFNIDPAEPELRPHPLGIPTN
5-hydroxytryptamine receptor 7 (Homo sapiens), sequence (P34969 whole entry): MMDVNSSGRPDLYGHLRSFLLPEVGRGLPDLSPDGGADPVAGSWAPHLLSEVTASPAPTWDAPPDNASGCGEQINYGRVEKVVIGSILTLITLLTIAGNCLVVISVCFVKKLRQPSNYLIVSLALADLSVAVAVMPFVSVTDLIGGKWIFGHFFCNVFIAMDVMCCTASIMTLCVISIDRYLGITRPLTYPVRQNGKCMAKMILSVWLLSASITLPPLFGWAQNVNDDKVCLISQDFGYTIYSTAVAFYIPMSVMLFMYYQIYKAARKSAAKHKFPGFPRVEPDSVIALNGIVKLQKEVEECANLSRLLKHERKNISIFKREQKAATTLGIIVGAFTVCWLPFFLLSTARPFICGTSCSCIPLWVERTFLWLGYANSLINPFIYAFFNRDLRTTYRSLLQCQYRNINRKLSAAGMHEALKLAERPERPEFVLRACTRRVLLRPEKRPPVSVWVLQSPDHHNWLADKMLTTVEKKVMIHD
5-hydroxytryptamine receptor 4 (Homo sapiens), sequence (Q13639 whole entry): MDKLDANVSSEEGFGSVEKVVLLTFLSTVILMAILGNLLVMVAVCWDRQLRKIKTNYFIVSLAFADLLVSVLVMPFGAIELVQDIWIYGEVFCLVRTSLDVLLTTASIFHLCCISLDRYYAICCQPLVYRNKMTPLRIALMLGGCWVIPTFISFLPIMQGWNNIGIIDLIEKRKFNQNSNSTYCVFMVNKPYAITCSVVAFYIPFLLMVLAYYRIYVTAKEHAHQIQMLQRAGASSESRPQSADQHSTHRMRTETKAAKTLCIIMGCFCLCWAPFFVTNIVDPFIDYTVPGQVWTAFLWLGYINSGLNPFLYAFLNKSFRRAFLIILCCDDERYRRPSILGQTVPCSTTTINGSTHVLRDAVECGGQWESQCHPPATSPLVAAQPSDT

SMILES	inhibition [1]	inhibition [2]	IC50 [3]	inhibition [4]
CC1CCN(CC[C@H]2CCCN2S(=O)(=O)c2cccc(O)c2)CC1	104%	–	–	–
CC(C)c1ccc(S(=O)(=O)n2c(-c3ccccc3)c(/C=N/N3CCN(C)CC3)c3ccccc32)cc1	–	–	–	35.4%
CN1CCN(/N=C/c2c(-c3ccccc3)n(S(=O)(=O)c3ccccc3)c3ccccc23)CC1	34.6%	79.9%	1800 nM	83.5%
Cc1c(C)c(S(=O)(=O)n2c(-c3ccccc3)c(/C=N/N3CCN(C)CC3)c3ccccc32)c(C)c2c1OC(C)(C)CC2	–	–	–	20.6%
Cc1c(/C=N/N2CCN(C)CC2)c2ccccc2n1S(=O)(=O)c1ccc(-c2ccc(Cl)cc2)cc1	–	–	–	0.1%
CN1CCN(/N=C/c2c(-c3ccccc3)n(S(=O)(=O)c3ccc4ccccc4c3)c3ccccc23)CC1	–	–	–	39.6%
CN1CCN(/N=C/c2c(-c3ccccc3)n(S(=O)(=O)c3ccc(I)cc3)c3ccccc23)CC1	–	–	–	24.3%
CN1CCN(/N=C/c2c(-c3ccccc3)n(S(=O)(=O)c3ccc(F)cc3)c3ccccc23)CC1	28.5%	37.3%	2900 nM	74.2%
COc1ccc(NS(=O)(=O)c2ccc(I)cc2)cc1N1CCN(C)CC1	5%	5.8%	–	–
Cc1c(C)c(S(=O)(=O)n2c(-c3ccccc3)c(/C=N/N3CCN(C)CC3)c3ccccc32)c(C)c2c1OC(C)(C)C2	–	–	–	22.4%
COc1cc(C)c(Cl)cc1S(=O)(=O)n1c(-c2ccccc2)c(/C=N/N2CCN(C)CC2)c2ccccc21	72.8%	13%	7400 nM	55.3%
Cc1ccc(S(=O)(=O)n2c(-c3ccccc3)c(/C=N/N3CCN(C)CC3)c3ccccc32)cc1	–	–	–	33.2%
CN1CCN(/N=C/c2c(-c3ccccc3)n(S(=O)(=O)c3ccc(Cl)cc3)c3ccccc23)CC1	–	–	–	30.5%
CN1CCN(/N=C/c2c(-c3ccccc3)n(S(=O)(=O)c3cccc4ccccc34)c3ccccc23)CC1	5%	9.4%	6600 nM	54%
CN1CCN(/N=C/c2c(-c3ccccc3)n(S(=O)(=O)c3ccc(OC(F)(F)F)cc3)c3ccccc23)CC1	–	–	–	38.7%
CN1CCN(/N=C/c2c(-c3ccccc3)n(S(=O)(=O)c3cn(C)cn3)c3ccccc23)CC1	46.4%	31.1%	3600 nM	67.4%
Cc1c(/C=N/N2CCN(C)CC2)c2ccccc2n1S(=O)(=O)c1ccc(Cl)c2nonc12	–	–	–	27.2%
CN1CCN(/N=C/c2c(-c3ccccc3)n(S(=O)(=O)Cc3ccccc3)c3ccccc23)CC1	–	–	–	36.5%
CCCCc1ccc(S(=O)(=O)n2c(-c3ccccc3)c(/C=N/N3CCN(C)CC3)c3ccccc32)cc1	–	–	–	14.3%
COc1ccc(S(=O)(=O)n2c(-c3ccccc3)c(/C=N/N3CCN(C)CC3)c3ccccc32)cc1	–	–	–	31.2%

Now from value to molecule:

inhibition [1]	inhibition [2]	IC50 [3]	inhibition [4]	SMILES
42.2%	65%	1400 nM	85.3%	CN1CCN(/N=C/c2c(-c3ccccc3)n(S(=O)(=O)c3cccc4c(N(C)C)cccc34)c3ccccc23)CC1
–	–	–	9.5%	Cc1c(/C=N/N2CCN(C)CC2)c2ccccc2n1S(=O)(=O)c1cccc2c(N(C)C)cccc12
18.4%	17.9%	2400 nM	88.6%	COc1cc(C)c(Cl)cc1S(=O)(=O)n1c(C)c(/C=N/N2CCN(C)CC2)c2ccccc21
17.1%	92.2%	2040 nM	78.9%	Cc1c(/C=N/N2CCN(C)CC2)c2ccccc2n1S(=O)(=O)c1ccc2ccccc2c1
–	–	–	44.6%	CCCCN(CCCC)c1cccc2c(S(=O)(=O)n3c(C)c(/C=N/N4CCN(C)CC4)c4ccccc43)cccc12
–	–	–	21.8%	CCCCN(CCCC)c1cccc2c(S(=O)(=O)n3c(-c4ccccc4)c(/C=N/N4CCN(C)CC4)c4ccccc43)cccc12
–	–	–	15.1%	Cc1c(/C=N/N2CCN(C)CC2)c2ccccc2n1S(=O)(=O)c1ccc(-c2ccccc2)cc1
12.3%	83%	4740 nM	71.7%	Cc1c(/C=N/N2CCN(C)CC2)c2ccccc2n1S(=O)(=O)c1ccc(F)cc1
–	–	–	16.1%	Cc1c(/C=N/N2CCN(C)CC2)c2ccccc2n1S(=O)(=O)c1ccc(/N=N/c2ccc(N(C)C)cc2)cc1
–	–	–	12.2%	CCc1ccc2ccccc2c1S(=O)(=O)n1c(C)c(/C=N/N2CCN(C)CC2)c2ccccc21
–	–	–	49.1%	Cc1ccc(S(=O)(=O)n2c(C)c(/C=N/N3CCN(C)CC3)c3ccccc32)cc1
–	–	–	13.5%	Cc1c(/C=N/N2CCN(C)CC2)c2ccccc2n1S(=O)(=O)c1ccc(I)cc1
–	–	–	52.4%	Cc1c(/C=N/N2CCN(C)CC2)c2ccccc2n1S(=O)(=O)c1ccc([N+](=O)[O-])cc1
